Screening results deposited in PubChem BioAssay by several laboratories.
APP 5'UTR act = APP 5'UTR luciferase reporter activation | SH-SY5Y APP 5'UTR luciferase reporter, luminescence; zero percent = DMSO vehicle wells | activation, % at 2 µM | 190,000 tested, 1% active | AID 1276;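 active = activation above a set limit, based on mean plus 3 SD of controls, cut at about 140% in these data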
Pf gamet viab = P. falciparum stage V gametocyte viability inhibition. P. falciparum stage V gametocytes, ATP luminescence, 24 h. inhibition, % at 10.9 µM. 150,000 tested, 0.065% active;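 active = inhibition above the mean plus 3 SD of compounds within the control limits, set per campaign, cut at about 38% in these data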;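 note: 0% = DMSO wells and 100% = medium only without gametocytes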
FLuc inh counter = counter-screen for luciferase assay inhibitors: firefly luciferase inhibition; P08659; ATPLite firefly luciferase biochemical luminescence, 10 min; inhibition, % at 10 µM; 200,000 tested, 1.5% active; AID 1006;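 active = inhibition above about 50% when tested at 10 µM, limit read from the data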
Target sequence (P08659 whole entry, looked up): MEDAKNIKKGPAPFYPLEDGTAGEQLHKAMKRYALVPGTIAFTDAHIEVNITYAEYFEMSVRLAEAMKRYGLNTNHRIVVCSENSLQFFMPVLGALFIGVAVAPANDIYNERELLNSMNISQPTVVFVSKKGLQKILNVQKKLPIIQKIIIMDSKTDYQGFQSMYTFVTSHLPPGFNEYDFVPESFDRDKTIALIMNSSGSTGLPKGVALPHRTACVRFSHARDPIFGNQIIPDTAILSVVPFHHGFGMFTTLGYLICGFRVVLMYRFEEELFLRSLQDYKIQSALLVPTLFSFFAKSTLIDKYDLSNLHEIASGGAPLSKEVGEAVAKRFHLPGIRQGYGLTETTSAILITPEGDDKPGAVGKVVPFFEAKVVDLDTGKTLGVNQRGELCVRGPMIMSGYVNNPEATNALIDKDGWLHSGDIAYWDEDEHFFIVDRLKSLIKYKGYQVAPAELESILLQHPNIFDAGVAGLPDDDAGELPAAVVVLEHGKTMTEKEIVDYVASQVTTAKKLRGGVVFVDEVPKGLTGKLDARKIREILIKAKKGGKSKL
FLuc act counter = affects firefly luciferase, flagging false hits in luciferase stimulation screens | P08659 | ATPlite luciferase biochemical, luminescence, 10 min; 0 = ATP-free wells, 1 = DMSO control | activation factor at 10 µM | 200,000 tested, under 10 active;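 active = luciferase activation factor, scaled between plate controls, of at least 2 with compound at 10 µM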
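Assay system: Luciferase/luciferin detection reagent, cell-free biochemical luciferase assay / Also added: ATP substrate / Schedule: 10 min at ambient temperature / Measured by: luminescence measurement of luciferase light output / Benchmarks: low control with PBS replacing ATP, high control enzyme plus ATP without compound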
NF-kB expr up = NF-kB expression increase, human neuronal cells | fold change at 12.5 µM | 190,000 tested, 1.6% active | NF-kB reporter expression; stronger effect = higher value | AID 1239; in the data active = fold change above about 3.3
STAT1 act = STAT1 signaling activation; NIH 3T3 STAT1-luciferase reporter, IFN-gamma, luminescence; 100% = IFN-gamma alone, no compound; AID 932; 200,000 tested, 2.6% active; activation (% of control), % at 5.5 µM;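 active = activation above the screen-wide mean activation plus 3 SD, cut at about 130% in these data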;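 note: raw ratio to IFN-gamma control signal so 100% means no change and 0% no light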
* marks the source's active call; other numbers are inactive results; / = no result shown. Rows were chosen to be rich in hits. Some 3.5% of all compounds tested hit in one or more screens of this group.

SMILES	APP 5'UTR act	Pf gamet viab	FLuc inh counter	FLuc act counter	NF-kB expr up	STAT1 act
CC(C)(C)C(CO)NC(=O)c1ccc[nH]1 (centres undefined)	/	14.6	/	/	/	/
Cc1nn2c(N)c(C#N)cnc2c1-c1ccc(Cl)cc1	-2.4	/	0.7	1	0.98	103.2
Cc1nc2scc(-c3cccs3)c2c(=O)o1	17.9	/	-5.1	1.1	1.11	107.0
COc1ccc2sc(NC(=O)CC(C)C)nc2c1	93.7	-3.2	14.9	0.9	3.46*	146.4*
COc1ccc(N2CCN(C(=S)NCCc3ccccc3)CC2)cc1	-12.7	/	/	/	/	95.7
O=C(Nc1nnc(SCC(=O)N2CCCc3ccccc32)s1)c1ccccc1	11.8	/	92.2*	0.1	1.53	92.9
Cc1c(CN(C)C)c2c(n1C)C(=O)c1ccc(Br)cc1-2	14.6	/	-4.9	1	3.34*	100.1
Cc1ccccc1C(=O)Nc1ccc(C(=O)N/N=C/c2ccncc2)cc1	-1.9	22.5	1.8	1	0.7	96.6
COc1ccc2oc(=O)c(/C(C)=N/Nc3ccccc3)cc2c1	2.4	-7.6	6.7	0.9	1.23	92.5
O=C(c1cccc(COc2ccc(Cl)cc2Cl)c1)N1CCN(c2ccccn2)CC1	172.8*	/	2.5	1	1.94	114.6
Cc1ccc(NC(=O)c2ccc([N+](=O)[O-])o2)cc1C	-44.4	7.5	9.0	0.9	/	148.4*
c1ccc(-c2nnc(CSc3nnc(-c4cccs4)o3)o2)cc1	8.4	0.7	/	/	1.17	109.7
CCOC(=O)N1N=C(c2ccc(C)cc2)CC1(O)C(F)(F)F (centres undefined)	/	/	54.0*	0.5	2.75	110.6
Cc1cc(-c2nc3ccccc3[nH]2)ccc1N	107.2	-1.1	71.5*	0.3	4.96*	115.7
Cc1cc(C(=O)Nc2ccc([N+](=O)[O-])cn2)cs1	/	6.0	/	/	/	/
CCC(C)c1ccc(NC(=S)Nc2ccc(OC)cc2)cc1 (centres undefined)	-13.4	/	-3.1	1	1.43	96.6
Cn1nc(C(=O)NC2CCCc3ccccc32)ccc1=O (centres undefined)	20.1	0.8	-5.1	1.1	1.1	96.9
CC1CCN(C(=S)Nc2ccc(SC(F)F)cc2)CC1	20.6	/	65.8*	0.3	1.66	123.9
COc1ccc2c(-c3ccccc3)cc(N3CCOCC3)nc2c1	-9.0	/	-2.4	1	0.9	104.8
CN(C)CCCN1C(=O)c2cccc3c([N+](=O)[O-])ccc(c23)C1=O	-79.7	10.5	-0.7	1	4.27*	142.6*
CC(NC(=O)C1CCC(C)(C(=O)O)C1(C)C)c1ccccc1 (centres undefined)	/	-2.1	/	/	/	/
O=C1COc2ccc(C(=O)COC(=O)c3cc(S(=O)(=O)NCc4ccccc4)ccc3O)cc2N1	/	-1.2	/	/	/	/
CN(C)c1ccc(N/C=C/C(=O)C(C)(C)C)cc1	37.3	10.8	24.3	0.8	1.18	112.3
COc1cccc(N/C=C/c2onc(C)c2[N+](=O)[O-])c1	145.5*	11.8	-1.9	1	1.5	143.7*
CCCc1cc(C(=O)Nc2cc(Br)ccc2O)no1	23.0	/	2.8	1	5.49*	102.5
SMILES	APP 5'UTR act	Pf gamet viab	FLuc inh counter	FLuc act counter	NF-kB expr up	STAT1 act
O=C(Nc1ccc(N2CCCCC2)c(Cl)c1)c1ncn[nH]1	6.3	/	56.6*	0.4	1.21	113.3
CC(=O)N(/N=C1\Sc2ccccc2C1=O)c1cccc(C)c1	136.2*	/	25.9	0.7	7.08*	127.0
O=C(NCCCN1CCOCC1)c1cc(-c2cccs2)on1	22.1	/	-2.6	1	7.29*	119.4
CC1=N/C(=C\c2ccc([N+](=O)[O-])cc2)C(=O)N1c1ccc(C)c(Cl)c1	/	-9.9	/	/	/	/
CN1CCN(S(=O)(=O)c2ccc(NC(=O)c3ccc(Br)s3)cc2)CC1	-1.5	-33.6	-3.7	1	0.94	99.3
Cn1c(=O)c2c(nc(CN3CCOCC3)n2CCCO)n(C)c1=O	3.6	/	0.8	1	1.13	106.7
COc1ccc(O)c(C(=O)CC(=O)c2ccccc2C)c1	76.9	/	0.4	1	2.32	145.1*
COc1cccc(C(=O)CSc2nccn2C)c1	/	19.2	/	/	/	/
CS(=O)(=O)N(Cc1ccccc1)c1ccc(C(=O)NCc2ccccc2)cc1	-16.8	/	-6.5	1.1	1.31	95.0
O=C(NCc1ccco1)c1cccs1	24.2	-16.6	1.7	1	1.28	97.9
CCCCC(=O)NC(=S)Nc1ccc(S(=O)(=O)N2CCCC2)cc1	-0.1	-20.4	-8.4	1.1	0.92	102.8
COc1cc(O)sc1C=Nc1ccc(Cl)cc1	33.9	-15.7	-1.8	1	2	132.2*
Cc1cc(OCC(=O)N2CCc3ccccc3C2)c(C)cc1Br	/	9.6	/	/	/	/
N#C/C(=C/c1ccccc1)C(=O)NCc1ccccc1	0.2	-0.3	-1.9	1	1.04	100.5
CC(C)c1ccc(/C=N/NC(=O)c2ccccc2Cl)cc1	-61.4	-4.2	8.6	0.9	1.69	139.3*
CCN(CC)c1ccc2c(c1)OC(N)=C(C#N)C2c1cccnc1 (centres undefined)	-94.4	/	-5.3	1.1	3.49*	87.8
O=C(CN1CCCCC1)Nc1ccc(S(=O)(=O)NC2CCCCC2)cc1	-4.8	-20.2	-3.4	1	0.98	83.7
C/C(=N\NC(=O)CSc1ncccn1)c1ccc2c(c1)OCCO2	18.0	/	6.7	0.9	1.48	101.8
O=C(NC(=S)Nc1nc2c(s1)CCCC2)c1ccccc1	191.2*	/	62.6*	0.4	1.6	121.1
O=C(Cn1cnc2ccccc2c1=O)c1cccs1	-2.6	/	1.1	1	1.2	97.8
CSCCC(N=C(NS(=O)(=O)c1ccc(C)cc1)c1ccccc1)C(=O)O (centres undefined)	/	-2.2	/	/	/	/
Cc1cc(Nc2cccc(F)c2)n2c(n1)nc1ccccc12	10.5	21.6	1.0	1	1.14	102.7
CCN(CC)S(=O)(=O)c1ccc(C(=O)OCC(=O)c2ccc3c(c2)NC(=O)CO3)cc1	6.6	9.8	-0.8	1	1.07	101.7
CC(=O)c1ccc(S(=O)(=O)Nc2ccc(-c3cn4c(n3)SCC4)cc2)cc1	17.6	7.5	4.3	1	1.31	101.1
COCCCNc1nc2c(-c3cccc(C)c3)nnn2c2ccccc12	7.2	/	-2.5	1	1.17	101.1
O=C(CSc1nnc(-c2ccccc2Cl)o1)Nc1ccc2c(c1)OCCO2	140.9*	-18.7	-5.4	1.1	2.23	98.2
O=C(CN1CCCC1)Nc1nnc(-c2cccs2)s1	-4.5	-5.5	-0.1	1	1.61	109.9
Cc1csc(NC(=O)CSc2nsc(SCC(=O)Nc3nc(C)cs3)c2C#N)n1	126.2	-41.2	-1.9	1	1.72	132.0*
COc1ccc(C2CC(c3ccccc3)=NN2C(=O)COC(=O)C2(C)CC2(Cl)Cl)cc1 (centres undefined)	-9.9	-23.9	-3.6	1	1.1	97.4
